{"source": "ChEMBL document CHEMBL4825663", "about": "(J Med Chem, 2021)", "key": {"[1]": {"molecular_target": "ATP-binding cassette sub-family C member 3 (Homo sapiens, UniProt O15438)", "sequence (O15438 whole entry)": "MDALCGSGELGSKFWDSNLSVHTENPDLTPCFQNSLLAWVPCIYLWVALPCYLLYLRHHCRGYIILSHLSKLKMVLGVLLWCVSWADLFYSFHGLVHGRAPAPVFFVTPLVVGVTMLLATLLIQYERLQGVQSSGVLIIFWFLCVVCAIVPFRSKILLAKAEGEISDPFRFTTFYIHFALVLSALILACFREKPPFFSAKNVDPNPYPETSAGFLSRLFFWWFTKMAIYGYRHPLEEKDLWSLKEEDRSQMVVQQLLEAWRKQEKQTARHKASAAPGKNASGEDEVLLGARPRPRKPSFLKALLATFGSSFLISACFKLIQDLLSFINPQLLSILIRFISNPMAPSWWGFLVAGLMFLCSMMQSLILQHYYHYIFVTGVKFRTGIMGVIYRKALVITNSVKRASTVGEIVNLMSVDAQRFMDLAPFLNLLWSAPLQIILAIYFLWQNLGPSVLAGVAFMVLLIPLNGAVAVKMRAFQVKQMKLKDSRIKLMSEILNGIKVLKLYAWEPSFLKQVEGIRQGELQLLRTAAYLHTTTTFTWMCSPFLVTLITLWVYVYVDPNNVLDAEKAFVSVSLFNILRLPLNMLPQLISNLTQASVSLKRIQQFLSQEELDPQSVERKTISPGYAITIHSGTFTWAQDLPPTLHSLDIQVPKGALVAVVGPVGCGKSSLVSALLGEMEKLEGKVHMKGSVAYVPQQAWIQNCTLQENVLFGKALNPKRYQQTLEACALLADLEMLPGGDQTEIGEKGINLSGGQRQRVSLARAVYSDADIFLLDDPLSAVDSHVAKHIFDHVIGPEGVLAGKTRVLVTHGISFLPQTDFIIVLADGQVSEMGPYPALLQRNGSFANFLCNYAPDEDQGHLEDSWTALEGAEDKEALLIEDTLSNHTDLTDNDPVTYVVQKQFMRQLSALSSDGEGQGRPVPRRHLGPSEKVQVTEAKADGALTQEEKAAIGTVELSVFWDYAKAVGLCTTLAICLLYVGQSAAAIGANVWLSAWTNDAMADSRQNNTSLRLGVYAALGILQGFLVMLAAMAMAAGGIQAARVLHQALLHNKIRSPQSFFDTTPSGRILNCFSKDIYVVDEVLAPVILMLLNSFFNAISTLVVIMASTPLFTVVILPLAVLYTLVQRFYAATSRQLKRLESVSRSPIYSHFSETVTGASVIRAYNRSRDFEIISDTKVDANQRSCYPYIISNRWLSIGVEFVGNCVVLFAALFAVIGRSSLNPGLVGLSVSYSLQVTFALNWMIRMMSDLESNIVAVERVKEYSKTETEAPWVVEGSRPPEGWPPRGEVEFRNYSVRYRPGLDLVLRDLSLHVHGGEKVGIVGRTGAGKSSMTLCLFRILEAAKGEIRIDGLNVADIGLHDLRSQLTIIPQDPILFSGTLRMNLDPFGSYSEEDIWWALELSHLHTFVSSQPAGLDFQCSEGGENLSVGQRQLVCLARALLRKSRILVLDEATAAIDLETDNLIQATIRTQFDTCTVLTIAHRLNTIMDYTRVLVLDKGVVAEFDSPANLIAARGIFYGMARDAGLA", "experiment": "Inhibition of […]-stimulated MRP3 ATPase activity (unknown origin) in presence of GSH"}, "[2]": {"experiment": "Apparent permeability from apical to basolateral side in MDCK-II cells after 120 mins by LC-MS/MS analysis", "type": "ADME, cell-based, Canis lupus familiaris", "details": "dog; call rule not given here"}, "[3]": {"molecular_target": "T1, Solute carrier family 22 member 6 (Homo sapiens, UniProt Q4U2R8)", "T1 sequence (Q4U2R8 whole entry)": "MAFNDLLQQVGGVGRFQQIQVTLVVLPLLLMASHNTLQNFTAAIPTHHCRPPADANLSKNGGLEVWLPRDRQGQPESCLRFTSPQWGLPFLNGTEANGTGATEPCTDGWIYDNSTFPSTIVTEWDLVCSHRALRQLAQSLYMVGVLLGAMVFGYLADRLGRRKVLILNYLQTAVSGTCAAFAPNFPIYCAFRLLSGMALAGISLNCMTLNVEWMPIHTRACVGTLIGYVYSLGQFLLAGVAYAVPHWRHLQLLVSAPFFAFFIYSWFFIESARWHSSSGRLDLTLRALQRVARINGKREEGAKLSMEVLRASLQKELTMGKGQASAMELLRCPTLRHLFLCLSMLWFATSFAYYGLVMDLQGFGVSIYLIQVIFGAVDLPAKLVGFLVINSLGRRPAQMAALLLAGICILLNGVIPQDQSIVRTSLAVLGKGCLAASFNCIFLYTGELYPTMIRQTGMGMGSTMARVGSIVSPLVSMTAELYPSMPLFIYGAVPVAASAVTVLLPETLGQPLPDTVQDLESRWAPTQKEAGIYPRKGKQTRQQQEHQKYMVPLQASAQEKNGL", "experiment": "Inhibition of human OAT1 assessed as reduction in intracellular probe substrate accumulation upto 100 uM by microplate scintillation counter analysis relative to control", "type": "cell-based", "outline": "(§1)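 Cellular uptake-inhibition assays used Chinese hamster ovary, HEK293 or MDCKII cells stably expressing the respective human SLC transporter, run alongside the corresponding control cells. Inhibitor was tested at concentrations up to 100 μM.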"}, "[4]": {"molecular_target": "T2, Solute carrier organic anion transporter family member 1B3 (Homo sapiens, UniProt Q9NPD5)", "T2 sequence (Q9NPD5 whole entry)": "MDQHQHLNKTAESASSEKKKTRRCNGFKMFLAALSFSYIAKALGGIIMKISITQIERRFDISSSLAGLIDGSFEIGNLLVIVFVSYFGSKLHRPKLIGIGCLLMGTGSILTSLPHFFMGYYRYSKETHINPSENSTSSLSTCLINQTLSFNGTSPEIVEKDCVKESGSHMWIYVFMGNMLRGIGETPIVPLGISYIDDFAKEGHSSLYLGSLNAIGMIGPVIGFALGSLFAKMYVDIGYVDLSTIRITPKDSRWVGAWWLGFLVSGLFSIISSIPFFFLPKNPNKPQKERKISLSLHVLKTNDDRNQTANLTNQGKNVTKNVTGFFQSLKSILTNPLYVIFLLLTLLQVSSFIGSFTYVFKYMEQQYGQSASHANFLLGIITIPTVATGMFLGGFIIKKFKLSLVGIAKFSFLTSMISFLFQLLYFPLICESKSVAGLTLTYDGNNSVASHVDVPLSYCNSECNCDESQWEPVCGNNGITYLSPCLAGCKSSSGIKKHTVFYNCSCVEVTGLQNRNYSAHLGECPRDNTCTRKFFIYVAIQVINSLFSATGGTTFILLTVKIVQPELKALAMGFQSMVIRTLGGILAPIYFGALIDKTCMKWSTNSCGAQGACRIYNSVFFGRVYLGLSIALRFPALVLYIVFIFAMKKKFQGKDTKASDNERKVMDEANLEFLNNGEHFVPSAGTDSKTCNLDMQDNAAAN", "experiment": "Inhibition of human OATP1B3 assessed as reduction in intracellular probe substrate accumulation upto 100 uM by microplate scintillation counter analysis relative to control", "type": "cell-based", "outline": "as §1"}, "[5]": {"experiment": "AUClast in Beagle dog at 10 mg/kg, po measured upto 48 hrs by LC-MS/MS analysis", "type": "ADME, organism-based, Canis lupus familiaris", "parameters": "route oral, dose 10 mg/kg, time <=48", "details": "in vivo", "outline": "(§2)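 Single dose in male Sprague-Dawley rats and male Beagle dogs (n = 3 per species), given 3 mg/kg IV or 10 mg/kg PO. Plasma was sampled to derive Cmax, Tmax, T1/2 and AUClast by each route. Oral bioavailability (F) was calculated from the PO and IV AUClast.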"}, "[6]": {"experiment": "AUClast in Beagle dog at 3 mg/kg, iv measured upto 48 hrs by LC-MS/MS analysis", "type": "ADME, organism-based, Canis lupus familiaris", "parameters": "route intravenous, dose 3 mg/kg, time <=48", "details": "in vivo", "outline": "as §2"}, "Cytochrome P450 1A2": {"molecular_target": "T3, Cytochrome P450 1A2 (Homo sapiens, UniProt P05177)", "T3 sequence (P05177 whole entry)": "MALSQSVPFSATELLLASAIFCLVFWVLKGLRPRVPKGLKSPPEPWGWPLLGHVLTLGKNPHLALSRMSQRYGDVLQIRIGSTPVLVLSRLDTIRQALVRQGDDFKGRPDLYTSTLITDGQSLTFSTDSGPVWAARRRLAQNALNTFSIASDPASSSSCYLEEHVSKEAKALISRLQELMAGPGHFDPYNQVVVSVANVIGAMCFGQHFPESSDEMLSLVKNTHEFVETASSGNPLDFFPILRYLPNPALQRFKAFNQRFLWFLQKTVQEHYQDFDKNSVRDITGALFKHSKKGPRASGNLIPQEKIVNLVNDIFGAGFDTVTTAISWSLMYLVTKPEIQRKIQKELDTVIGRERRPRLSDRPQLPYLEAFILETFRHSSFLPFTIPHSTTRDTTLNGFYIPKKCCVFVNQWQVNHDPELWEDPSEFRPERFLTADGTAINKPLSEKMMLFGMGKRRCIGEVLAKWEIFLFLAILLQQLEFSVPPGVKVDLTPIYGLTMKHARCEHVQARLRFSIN", "experiment": "Drug metabolism assessed as human CYP1A2-mediated metabolism", "type": "ADME", "details": "recombinant enzyme"}, "[7]": {"experiment": "Toxicity in Beagle dog at 200 mg/kg, po administered as repeated dose and measured upto 13 weeks", "type": "organism-based, Canis lupus familiaris", "details": "in vivo, 2184 h"}, "[8]": {"experiment": "Drug distribution in Sprague-Dawley rat liver", "type": "ADME, tissue-based", "details": "in vivo"}, "[9]": {"experiment": "Drug distribution in Beagle dog liver", "type": "ADME, tissue-based, Canis lupus familiaris", "details": "in vivo"}, "[10]": {"experiment": "Tmax in Sprague-Dawley rat at 20 mg/kg, po measured upto 24 hrs in presence of 10 mg/kg encequidar by LC-MS/MS analysis", "type": "ADME, organism-based", "details": "in vivo"}, "[11]": {"experiment": "Half life in Sprague-Dawley rat at 6 mg/kg, iv measured upto 24 hrs by LC-MS/MS analysis", "details": "in vivo"}, "[12]": {"experiment": "Drug absorption in fed Sprague-Dawley rat at 20 mg/kg, po measured upto 24 hrs in presence of 10 mg/kg encequidar by LC-MS/MS analysis", "type": "ADME, organism-based", "details": "in vivo"}, "[13]": {"experiment": "Drug metabolism in dog plasma assessed as metabolic ratio of 3-p-hydroxypaclitaxel at 6 mg/kg, po in presence of 3 mg/kg encequidar", "type": "ADME, organism-based, Canis lupus familiaris", "details": "in vivo"}, "HT-29": {"tested_on": "HT-29", "experiment": "Antitumor activity against human HT-29 cells xenografted in athymic nude mouse assessed as reduction in tumor growth at 40 mg/kg, po in presence of 20 mg/kg encequidar", "type": "functional", "parameters": "scale not given: the % may be the effect or the level left"}}}
{"compound": "COc1cc2c(cc1OC)CN(CCc1ccc(-n3nnc(-c4cc(OC)c(OC)cc4NC(=O)c4cc(=O)c5ccccc5o4)n3)cc1)CC2", "values": [{"measurement": "IC50", "setting": "[1]", "result": "> 100", "unit": "µM"}, {"measurement": "Papp A→B at 2 h", "setting": "[2]", "result": 0.002, "unit": "×10⁻⁶ cm/s"}, {"measurement": "inhibition (INH)", "setting": "[3]", "result": "< 50", "unit": "%"}, {"measurement": "inhibition (INH)", "setting": "[4]", "result": "< 50", "unit": "%"}, {"measurement": "AUC(0-t) at 48 h", "setting": "[5]", "result": 724, "unit": "ng·h/mL"}, {"measurement": "AUC(0-t) at 48 h", "setting": "[6]", "result": 1920, "unit": "ng·h/mL"}, {"measurement": "Drug metabolism", "setting": "Cytochrome P450 1A2", "result": "Metabolite_Notdetected"}, {"measurement": "Activity", "setting": "[7]", "result": "Non-Toxic"}, {"measurement": "Drug uptake", "setting": "[8]", "result": "Active"}, {"measurement": "Drug uptake", "setting": "[9]", "result": "Active"}]}
{"compound": "CC(=O)O[C@H]1C(=O)[C@@]2(C)[C@H]([C@H](OC(=O)c3ccccc3)[C@]3(O)C[C@H](OC(=O)[C@H](O)[C@@H](NC(=O)c4ccccc4)c4ccccc4)C(C)=C1C3(C)C)[C@]1(OC(C)=O)CO[C@@H]1C[C@@H]2O", "note": "[PACLITAXEL]", "values": [{"measurement": "Tmax", "setting": "[10]", "result": 1, "unit": "h"}, {"measurement": "half-life at 24 h", "setting": "[11]", "result": 7.7, "unit": "h"}, {"measurement": "Drug absorption", "setting": "[12]", "result": "Not Active"}, {"measurement": "Ratio", "setting": "[13]", "result": 0.01}, {"measurement": "Activity", "setting": "HT-29", "result": 94, "unit": "%"}]}
